# From ChEMBL document CHEMBL4152256, “Structure-activity relationship of new antimalarial 1-aryl-3-susbtituted propanol derivatives: Synthesis, preliminary toxicity profiling, parasite life cycle stage studies, target exploration, and targeted delivery” (Eur J Med Chem, 2018)
# What was measured:
# [1] = Genotoxicity in Salmonella typhimurium TA1535 harboring pSK1002 assessed as survival at 1 mg/ml in absence of Sprague-Dawley rat liver S9 fraction after by SOS/umu assay relative to control; format: toxicity, organism-based; conditions: salmonella enterica subsp. enterica serovar typhimurium, read-out: Survival
# [2] = Genotoxicity in Salmonella typhimurium TA1535 harboring pSK1002 assessed as survival at 0.001 mg/ml in absence of Sprague-Dawley rat liver S9 fraction after by SOS/umu assay relative to control; format: toxicity, organism-based; conditions: salmonella enterica subsp. enterica serovar typhimurium, read-out: Survival
# [3] = Genotoxicity in Salmonella typhimurium TA1535 harboring pSK1002 assessed as survival at 0.5 mg/ml in absence of Sprague-Dawley rat liver S9 fraction after by SOS/umu assay relative to control; format: toxicity, organism-based; conditions: salmonella enterica subsp. enterica serovar typhimurium, read-out: Survival
# [4] = Genotoxicity in Salmonella typhimurium TA1535 harboring pSK1002 assessed as umu gene induction at 0.25 mg/ml in presence of Sprague-Dawley rat liver S9 fraction after by SOS/umu assay relative to control; format: toxicity, organism-based; conditions: salmonella enterica subsp. enterica serovar typhimurium, read-out: FC
# [5] = Genotoxicity in Salmonella typhimurium TA1535 harboring pSK1002 assessed as umu gene induction at 0.031 mg/ml in absence of Sprague-Dawley rat liver S9 fraction after by SOS/umu assay relative to control; format: toxicity, organism-based; conditions: salmonella enterica subsp. enterica serovar typhimurium, read-out: FC
# Plasmodium falciparum [6] = assay: Antiplasmodial activity against chloroquine-sensitive Plasmodium falciparum 3D7 by [3H]-hypoxanthine incorporation assay; format: functional, organism-based
# In short: (§1)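 Blood-stage P. falciparum 3D7 and FCR-3 were tested by a modified [3H]-hypoxanthine incorporation assay. Chloroquine was the reference in all runs.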
# [7] = Genotoxicity in Salmonella typhimurium TA1535 harboring pSK1002 assessed as umu gene induction at 0.25 mg/ml in absence of Sprague-Dawley rat liver S9 fraction after by SOS/umu assay relative to control; format: toxicity, organism-based; conditions: salmonella enterica subsp. enterica serovar typhimurium, read-out: FC
# [8] = Genotoxicity in Salmonella typhimurium TA1535 harboring pSK1002 assessed as survival at 0.008 mg/ml in presence of Sprague-Dawley rat liver S9 fraction after by SOS/umu assay relative to control; format: toxicity, organism-based; conditions: salmonella enterica subsp. enterica serovar typhimurium, read-out: Survival
# [9] = Genotoxicity in Salmonella typhimurium TA1535 harboring pSK1002 assessed as umu gene induction at 0.5 mg/ml in presence of Sprague-Dawley rat liver S9 fraction after by SOS/umu assay relative to control; format: toxicity, organism-based; conditions: salmonella enterica subsp. enterica serovar typhimurium, read-out: FC
# [10] = Genotoxicity in Salmonella typhimurium TA1535 harboring pSK1002 assessed as umu gene induction at 1 mg/ml in absence of Sprague-Dawley rat liver S9 fraction after by SOS/umu assay relative to control; format: toxicity, organism-based; conditions: salmonella enterica subsp. enterica serovar typhimurium, read-out: FC
# [11] = Genotoxicity in Salmonella typhimurium TA1535 harboring pSK1002 assessed as survival at 0.25 mg/ml in absence of Sprague-Dawley rat liver S9 fraction after by SOS/umu assay relative to control; format: toxicity, organism-based; conditions: salmonella enterica subsp. enterica serovar typhimurium, read-out: Survival
# [12] = Genotoxicity in Salmonella typhimurium TA1535 harboring pSK1002 assessed as survival at 0.031 mg/ml in absence of Sprague-Dawley rat liver S9 fraction after by SOS/umu assay relative to control; format: toxicity, organism-based; conditions: salmonella enterica subsp. enterica serovar typhimurium, read-out: Survival
# [13] = Genotoxicity in Salmonella typhimurium TA1535 harboring pSK1002 assessed as survival at 0.008 mg/ml in absence of Sprague-Dawley rat liver S9 fraction after by SOS/umu assay relative to control; format: toxicity, organism-based; conditions: salmonella enterica subsp. enterica serovar typhimurium, read-out: Survival
# [14] = Genotoxicity in Salmonella typhimurium TA1535 harboring pSK1002 assessed as survival at 0.5 mg/ml in presence of Sprague-Dawley rat liver S9 fraction after by SOS/umu assay relative to control; format: toxicity, organism-based; conditions: salmonella enterica subsp. enterica serovar typhimurium, read-out: Survival
# Plasmodium falciparum [15] = assay: Antiplasmodial activity against multidrug-resistant Plasmodium falciparum FCR-3 by [3H]-hypoxanthine incorporation assay; format: functional, organism-based, FCR-3/Gambia; conditions: Plasmodium falciparum, FCR-3/Gambia; in short: as §1
# [16] = Genotoxicity in Salmonella typhimurium TA1535 harboring pSK1002 assessed as survival at 0.25 mg/ml in presence of Sprague-Dawley rat liver S9 fraction after by SOS/umu assay relative to control; format: toxicity, organism-based; conditions: salmonella enterica subsp. enterica serovar typhimurium, read-out: Survival
# [17] = Genotoxicity in Salmonella typhimurium TA1535 harboring pSK1002 assessed as umu gene induction at 0.5 mg/ml in absence of Sprague-Dawley rat liver S9 fraction after by SOS/umu assay relative to control; format: toxicity, organism-based; conditions: salmonella enterica subsp. enterica serovar typhimurium, read-out: FC
# [18] = Solubility of the compound in DSPC:cholesterol:DSPE-PEG2000-Mal:DOPE-Rho lipid mixture at 250 uM; format: physicochemical
# In short: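 Compound added at 250 µM drug to the initial liposome lipid mixture (10 mM total lipid); precipitation and UV-visible absorbance above 300 nm assessed after encapsulation, removal of unencapsulated material and extraction with 1% w/v SDS in RPMI-A.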
# Plasmodium berghei [19] = assay: Antiplasmodial activity against Plasmodium berghei ANKA infected in mouse assessed as mouse survival time at 50 mg/kg/day, po for 4 consecutive days starting from 2 hrs post infection by MSF assay; format: functional
# In short: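 Swiss male mice (20 ± 2 g) infected i.p. with 10^7 P. berghei ANKA parasitized cells in 0.1 mL 0.9% saline (day 0). Oral dosing began 2 h post-infection and continued daily on days 0–3, five mice per batch. Test drugs were given at 50 mg/kg/day in water:DMSO and chloroquine diphosphate at 3 mg/kg/day; a vehicle control was included. Survival was checked daily, and parasitemia was read on day 4 by modified MSF assay.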
# Plasmodium falciparum [20] = assay: Antiplasmodial activity against multidrug-resistant Plasmodium falciparum C235 after 72 hrs by MSF assay; format: functional, organism-based; conditions: C235, 72 h
# In short: (§2)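 D6 and C235 strains from the Walter Reed Army Institute of Research were tested by the Malaria SYBR Green-I fluorescence assay.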
# Plasmodium berghei [21] = assay: Antiplasmodial activity against Plasmodium berghei ANKA infected in mouse assessed as inhibition of parasitemia at 50 mg/kg/day, po for 4 consecutive days starting from 2 hrs post infection by MSF assay relative to control; format: functional
# In short: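 Swiss male mice (20 ± 2 g) infected ip with 10^7 P. berghei ANKA parasitized cells (day 0). Five per group dosed orally 2 h after infection and daily on days 0–3. Test compounds at 50 mg/kg/day in water:DMSO; chloroquine diphosphate at 3 mg/kg/day; vehicle controls. Parasitemia measured on day 4 by MSF assay; survival checked daily.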
# Plasmodium falciparum [22] = assay: Antiplasmodial activity against Plasmodium falciparum D6 after 72 hrs by MSF assay; format: functional, organism-based; conditions: D6, 72 h; in short: as §2
# Plasmodium berghei [23] = assay: Antiplasmodial activity against GFP-fused Plasmodium berghei sporozoites infected in human HepG2A16 cells treated simultaneously with infection by fluorescence microscopic analysis; format: functional, organism-based
# In short: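 HepG2-A16 cells (3 × 10^4/well, collagen-coated) infected with PbGFP sporozoites (5 × 10^3 to 1 × 10^4/well) and treated at the same time. Top concentration 10 µg/mL in DMEM, seven serial dilutions. Medium and compound renewed at 3 h and every 24 h. After 40 h at 37 °C: methanol fixation, anti-Plasmodium Hsp70 immunolabeling, Alexa 594 secondary, DAPI; high-content imaging.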
Compound,viability at 1 mg/ml [1],viability at 0.001 mg/ml [2],viability at 0.5 mg/ml [3],fold induction at 0.25 mg/ml [4],fold induction at 0.031 mg/ml [5],"IC50 (Plasmodium falciparum [6]; Plasmodium falciparum, 3D7)",fold induction at 0.25 mg/ml [7],viability at 0.008 mg/ml [8],fold induction at 0.5 mg/ml [9],fold induction at 1 mg/ml [10],viability at 0.25 mg/ml [11],viability at 0.031 mg/ml [12],viability at 0.008 mg/ml [13],viability at 0.5 mg/ml [14],IC50 (Plasmodium falciparum [15]),viability at 0.25 mg/ml [16],fold induction at 0.5 mg/ml [17],solubility [18],MSD (Plasmodium berghei [19]),IC50 (Plasmodium falciparum [20]),further results
OC(CCN1CCN(c2ccccc2C(F)(F)F)CC1)c1ccc(F)cc1 (stereo not drawn),244%,111%,129%,1.3,0.8,1010 nM,0.5,96.1%,1.2,0.1,70.1%,95.5%,98.3%,37.2%,1690 nM,24.6%,0.2,Insoluble,,,
COc1ccccc1C1=CCN(CCC(O)c2ccc(F)cc2)CC1 (stereo not drawn),82.3%,114%,19.4%,1.1,1,2820 nM,1.3,88.3%,1.3,0.3,92.3%,114%,111%,82.1%,1320 nM,73%,2.3,Insoluble,6 days,3690 nM,inhibition in vivo at 50 mg/kg/day (Plasmodium berghei [21]): ≤ 50%; IC50 (Plasmodium falciparum [22]): 3730 nM
OC(CCN1CCN(c2ccccc2C(F)(F)F)CC1)c1ccc(F)c2ccccc12 (stereo in doubt; 55),229%,43.3%,175%,0.7,0.4,,0.1,121%,0.4,0.3,207%,127%,68.7%,168%,150 nM,95.4%,0.7,Insoluble,8 days,140 nM,IC50 (Plasmodium falciparum [6]): 160 nM; IC50 (Plasmodium berghei [23]): Not Active; IC50 (Plasmodium falciparum [22]): 100 nM
Nc1ccc(N2CCC(NCCC(O)c3ccc(F)c4ccccc34)CC2)c(C(F)(F)F)c1 (stereo not drawn),,101%,68.2%,0.1,0.7,140 nM,0.2,104%,0.1,,48%,31.5%,27.7%,118%,80 nM,118%,0.1,,3 days,,
